Measurements from ChEMBL document CHEMBL2406998, “Discovery of benzamide analogs as negative allosteric modulators of human neuronal nicotinic receptors: pharmacophore modeling and structure-activity relationship studies” (Bioorg Med Chem, 2013).
Calls of active or inactive are those of the source. No cut-off for these calls is given here.

What was measured:
[1] = biological target: T1, Neuronal acetylcholine receptor; alpha4/beta2 (Homo sapiens, UniProt P17787+P43681); test: Agonist activity at human alpha4beta2 nAChR; format: protein-complex assay
Summary of the method: (§1)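 HEK tsA201 cells stably expressing the human receptor subtype, plated 24 h ahead at 37 °C, 5% CO2 in supplemented DMEM to a ~100% confluent monolayer. Washed with HEPES-buffered Krebs, loaded 1 h at room temperature with 50% Calcium 5 NW dye. Compounds as HCl salts from 0.01 M DMSO stocks, six concentrations 0.1–100 µM in HBK. Intracellular calcium fluorescence read every 1.5 s (ex 485/em 525 nm).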

[2] = biological target: T2, Neuronal acetylcholine receptor; alpha3/beta4 (Homo sapiens, UniProt P30926+P32297); test: Agonist activity at human alpha3beta4 nAChR; format: protein-complex assay; summary of the method: as §1
Homo sapiens = species on record: Homo sapiens; test: Selectivity ratio of IC50 for human alpha3beta4 nAChR to IC50 for human alpha4beta2 nAChR
[3] = biological target: T2, Neuronal acetylcholine receptor; alpha3/beta4; test: Antagonist activity at human alpha3beta4 nAChR expressed in HEK-tsA201 cells assessed as inhibition of epibatidine-induced intracellular calcium level by fluorescence plate reader analysis; format: cell-based
Summary of the method: (§2)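 Stably transfected HEK tsA201 cells were plated 24 h ahead and grown at 37 °C, 5% CO2 in supplemented DMEM to a ~100% confluent monolayer. They were washed with HEPES-buffered Krebs, then loaded with 50% Calcium 5 NW dye for 1 h at room temperature. Compounds (HCl salts, six concentrations 0.1–100 µM, DMSO <1%) were tested against 1 µM epibatidine. Fluorescence was read at ex 485/em 525 nm every 1.5 s.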

[4] = biological target: T1, Neuronal acetylcholine receptor; alpha4/beta2; test: Antagonist activity at human alpha4beta2 nAChR expressed in HEK-tsA201 cells assessed as inhibition of epibatidine-induced intracellular calcium level by fluorescence plate reader analysis; format: cell-based; summary of the method: as §2
[5] = biological target: T1, Neuronal acetylcholine receptor; alpha4/beta2; test: Non-competitive antagonist activity at human alpha4beta2 nAChR expressed in HEK-tsA201 cells assessed as intracellular calcium level at 0.1 to 100 uM by fluorescence plate reader analysis in presence of epibatidine; format: cell-based
Summary of the method: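 Epibatidine concentration-response curves were run with and without test compound on hα4β2-expressing HEK tsA201 cells. The read-out was the calcium accumulation assay: cells loaded with Calcium 5 NW dye for 1 h at room temperature in HEPES-buffered Krebs, fluorescence read at ex 485/em 525 nm every 1.5 s. Compound dilutions of 0.1–100 µM were made from DMSO stocks, with DMSO below 1%.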

T1 sequence (P17787 whole entry): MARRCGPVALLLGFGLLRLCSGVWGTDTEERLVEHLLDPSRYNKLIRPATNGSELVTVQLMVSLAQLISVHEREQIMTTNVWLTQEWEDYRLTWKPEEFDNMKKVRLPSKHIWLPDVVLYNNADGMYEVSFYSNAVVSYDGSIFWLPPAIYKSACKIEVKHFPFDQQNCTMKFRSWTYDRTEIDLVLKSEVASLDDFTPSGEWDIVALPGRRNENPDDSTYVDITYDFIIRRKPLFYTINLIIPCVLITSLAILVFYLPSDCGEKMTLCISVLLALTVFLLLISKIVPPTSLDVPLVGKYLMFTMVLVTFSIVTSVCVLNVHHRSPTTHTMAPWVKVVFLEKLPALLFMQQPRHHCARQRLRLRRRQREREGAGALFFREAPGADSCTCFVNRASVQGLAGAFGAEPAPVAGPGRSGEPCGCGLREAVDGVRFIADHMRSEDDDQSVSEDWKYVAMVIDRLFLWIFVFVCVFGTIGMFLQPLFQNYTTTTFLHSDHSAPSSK
T1 sequence (P43681 whole entry): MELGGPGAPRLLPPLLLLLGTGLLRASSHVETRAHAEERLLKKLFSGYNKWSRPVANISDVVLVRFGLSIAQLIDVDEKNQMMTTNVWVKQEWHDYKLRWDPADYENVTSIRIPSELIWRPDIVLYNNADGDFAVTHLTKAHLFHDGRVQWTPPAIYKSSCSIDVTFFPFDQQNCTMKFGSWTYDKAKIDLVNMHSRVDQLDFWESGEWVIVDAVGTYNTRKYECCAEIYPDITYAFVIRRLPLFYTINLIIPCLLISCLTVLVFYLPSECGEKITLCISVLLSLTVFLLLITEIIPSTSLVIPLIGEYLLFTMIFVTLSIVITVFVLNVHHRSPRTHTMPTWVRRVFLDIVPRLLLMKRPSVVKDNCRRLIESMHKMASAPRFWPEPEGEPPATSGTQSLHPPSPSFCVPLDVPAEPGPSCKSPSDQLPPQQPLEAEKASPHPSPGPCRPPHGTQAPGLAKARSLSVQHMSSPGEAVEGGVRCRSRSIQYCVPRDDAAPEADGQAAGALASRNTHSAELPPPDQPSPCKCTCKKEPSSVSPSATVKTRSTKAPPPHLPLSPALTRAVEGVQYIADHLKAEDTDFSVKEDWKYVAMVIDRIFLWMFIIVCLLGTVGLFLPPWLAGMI
T2 sequence (P30926 whole entry): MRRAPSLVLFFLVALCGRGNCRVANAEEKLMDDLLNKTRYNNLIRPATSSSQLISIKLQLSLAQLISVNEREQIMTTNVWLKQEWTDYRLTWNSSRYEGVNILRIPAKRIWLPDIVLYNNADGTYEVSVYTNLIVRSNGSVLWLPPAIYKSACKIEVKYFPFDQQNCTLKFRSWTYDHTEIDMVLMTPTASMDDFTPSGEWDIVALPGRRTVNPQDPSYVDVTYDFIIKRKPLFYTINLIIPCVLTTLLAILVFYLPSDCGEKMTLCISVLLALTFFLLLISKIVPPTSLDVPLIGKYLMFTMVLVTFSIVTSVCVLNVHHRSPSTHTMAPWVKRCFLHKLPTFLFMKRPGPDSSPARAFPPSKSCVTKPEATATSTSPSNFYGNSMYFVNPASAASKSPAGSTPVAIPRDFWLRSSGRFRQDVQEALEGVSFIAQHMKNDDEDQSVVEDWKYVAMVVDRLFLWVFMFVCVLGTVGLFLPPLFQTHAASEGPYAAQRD
T2 sequence (P32297 whole entry): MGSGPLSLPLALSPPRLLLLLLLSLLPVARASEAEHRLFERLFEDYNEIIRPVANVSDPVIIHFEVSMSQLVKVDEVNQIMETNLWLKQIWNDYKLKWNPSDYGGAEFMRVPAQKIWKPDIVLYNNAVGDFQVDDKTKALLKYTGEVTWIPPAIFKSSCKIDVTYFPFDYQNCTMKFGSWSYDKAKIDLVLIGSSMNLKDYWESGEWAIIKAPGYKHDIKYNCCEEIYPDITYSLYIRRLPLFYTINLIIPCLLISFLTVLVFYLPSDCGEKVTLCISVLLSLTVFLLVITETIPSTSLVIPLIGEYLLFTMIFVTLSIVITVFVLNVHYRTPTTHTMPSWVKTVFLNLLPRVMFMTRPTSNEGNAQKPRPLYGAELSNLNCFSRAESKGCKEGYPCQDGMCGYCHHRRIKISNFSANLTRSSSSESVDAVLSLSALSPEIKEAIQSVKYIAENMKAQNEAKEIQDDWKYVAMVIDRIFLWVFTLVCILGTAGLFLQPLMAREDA

Activity [1] | Activity [2] | Ratio IC50 (Homo sapiens) | IC50 [3] [µM] | IC50 [4] [µM] | Activity [5] | Structure (SMILES)
inactive | inactive |  |  |  |  | CCCOc1ccc(C(=O)Nc2cccc(Nc3ccc(OC)cc3)n2)cc1
inactive | inactive | 1 | 17.4 | 17.1 |  | CCOc1ccc(C(=O)Nc2cc(C)cc(C)n2)cc1
 |  |  |  | 0.6 |  | CNC1(C)C2CCC(C2)C1(C)C (stereo not drawn) [MECAMYLAMINE]
inactive | inactive |  |  |  |  | C=CCOc1ccc(C(=O)Nc2cccc(NCCCC)n2)cc1
inactive | inactive |  |  |  |  | CCCOc1ccc(C(=O)Nc2cccc(Nc3ccccc3F)n2)cc1
inactive | inactive |  |  |  |  | C=CCOc1ccc(C(=O)Nc2cccc(NCCC)n2)cc1
inactive | inactive |  |  |  |  | CCCOc1ccc(C(=O)Nc2cccc(Nc3cccc(F)c3)n2)cc1
inactive | inactive |  |  |  |  | CCCCCCNc1cccc(NC(=O)c2ccc(OCCC)cc2)n1
inactive | inactive |  |  |  |  | C=CCOc1ccc(C(=O)Nc2cccc(Br)n2)cc1
inactive | inactive |  |  |  |  | CCCOc1ccc(C(=O)Nc2cccc(NCc3ccccc3)n2)cc1
inactive | inactive |  |  |  |  | CCCOc1ccc(C(=O)Nc2cccc(Nc3ccc(F)cc3)n2)cc1
inactive | inactive |  |  |  |  | CCCOc1ccc(C(=O)Nc2cccc(CC)n2)cc1
inactive | inactive |  |  |  |  | CCCOc1ccc(C(=O)Nc2cccc(Nc3ccc(Cl)cc3)n2)cc1
inactive | inactive |  |  |  |  | CCCCNc1cccc(NC(=O)c2ccc(OCCC)cc2)n1
inactive | inactive | 1.3 | 24.7 | 19.6 |  | C=C(C)COc1ccc(C(=O)Nc2cccc(C)n2)cc1
inactive | inactive |  |  |  |  | CCCOc1ccc(C(=O)Nc2cccc(Nc3ccccc3)n2)cc1
inactive | inactive | 1.1 | 21.7 | 19.4 |  | C#CCOc1ccc(C(=O)Nc2cccc(C)n2)cc1
inactive | inactive |  |  |  |  | CCCNc1cccc(NC(=O)c2ccc(OCCC)cc2)n1
inactive | inactive |  |  | 23.2 |  | CCCOc1ccc(C(=O)Nc2cnccn2)cc1
inactive | inactive |  |  |  |  | C=CCOc1ccc(C(=O)Nc2ccccn2)cc1
inactive | inactive |  |  |  | Active | C=CCOc1ccc(C(=O)Nc2cccc(C)n2)cc1
inactive | inactive |  |  |  |  | CCCOc1ccc(C(=O)Nc2cccc(N3CCCCC3)n2)cc1
inactive | inactive |  |  |  |  | CCCCCNc1cccc(NC(=O)c2ccc(OCCC)cc2)n1
inactive | inactive |  |  |  |  | C=CCOc1ccc(C(=O)Nc2cccc(CC)n2)cc1

Structure (SMILES) | Activity [1] | Activity [2] | Ratio IC50 (Homo sapiens) | IC50 [3] [µM] | IC50 [4] [µM] | Activity [5]
CCCOc1ccc(C(=O)Nc2cccc(Cl)n2)cc1 | inactive |  |  |  |  | 
C=CCOc1ccc(C(=O)Nc2cccc(Cl)n2)cc1 | inactive |  |  |  |  | 
CCCOc1ccc(C(=O)Nc2cccc(Br)n2)cc1 | inactive |  |  |  |  | 
COc1cc2c3cc1Oc1cc(ccc1O)C[C@@H]1c4c(cc(OC)c(O)c4Oc4ccc(cc4)C[C@@H]3N(C)CC2)CC[N+]1(C)C |  |  |  | 6.8 | 9.2 | 
